M18AAP inhibitor – blocks P. falciparum M18 aspartyl aminopeptidase | recombinant PfM18AAP, H-Glu-NHMec fluorogenic cleavage | hit rate 1.2% among 290,000 | inhibition, % at 7.35 µM;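 active means inhibition above the campaign mean inhibition over all tested compounds plus 3 SD, cut at about 28% in these data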
TbHK1 inh – T. brucei hexokinase 1 inhibition | recombinant TbHK1, G6PDH-coupled NADH A340 | inhibition, % at 10 µM | hit rate 0.11% among 220,000 | AID 1430;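 active means inhibition of 50% or more in the single-dose primary screen; inactive means inhibition below 50%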
L929 necroptosis – L929 zVAD cell death inhibition | AID 1377 | viability rescue, % at 10 µM | hit rate 0.38% among 220,000 | L929 zVAD necroptosis rescue, ATP luminescence, 24 h; with zVAD 60 µM;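 active means activation, scaled between plate controls, above about 75%, limit read from the data; inactive means activation under that limit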
RBBP9 inh – inhibitors of human serine hydrolase RBBP9; hit rate 0.2% among 220,000; O75884; inhibition, % at 7.94 µM; recombinant RBBP9, FP-Rh probe fluorescence polarization;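 active means inhibition above the campaign mean of all tested compounds plus 3 SD, cut at about 14% in these data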
Target sequence (O75884 whole entry, looked up): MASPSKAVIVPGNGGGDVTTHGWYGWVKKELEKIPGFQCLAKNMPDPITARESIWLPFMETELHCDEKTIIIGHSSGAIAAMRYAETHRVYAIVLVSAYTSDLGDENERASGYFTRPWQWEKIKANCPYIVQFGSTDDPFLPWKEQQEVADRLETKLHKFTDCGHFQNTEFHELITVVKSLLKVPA
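Test system – recombinant human RBBP9 · Input – RBBP9 2.5 µM in dispensing solution, pre-mixing · Medium – Tris buffer pH 8.0, NaCl, Pluronic · Schedule – preincubation 30 min plus labeling 45 min at 25 °C · Measured by – fluorescence polarization · Measure – % inhibition · Controls – DMSO and no-protein wells · Replicates – one well per compound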
TNF necrop inh – TNF-alpha cell death inhibition in Jurkat FADD-/- cells | Jurkat FADD-/- TNF necroptosis rescue, ATP luminescence, 24 h; 0 = TNF only, 100 = no-TNF cells | activation (protection from cell death), % at 10 µM | hit rate 0.068% among 220,000;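 active means activation, meaning protection from cell death, of at least 50% relative to plate controls; inactive means activation below 50%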;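 further: necroptosis triggered by 40 ng/mL TNF-alpha added together with compound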
Lipid droplet – modulators of hepatic lipid droplet formation. hit rate 0.4% among 240,000. AML12 mouse hepatocytes, oleate lipid droplets, BODIPY imaging. inhibition, % at 6.5 µM. AID 1656;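 active means lipid droplet intensity inhibited by at least 50%, with more than 500 cells counted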
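Material – AML12 mouse liver cells · Also added – oleate loading, 100 µM · Compound dosing – 6.5 µM single-point dosing · Times – overnight treatment with compound plus oleate · Measured by – fluorescence imaging, 20x objective, two fields per well · Read-out – percent inhibition of filter-corrected integrated lipid droplet intensity per well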
A number is an active result. Only some compounds are listed: those with a hit (about 2% of all), similar ones and a draw of the others.

For CC1CCc2sc(NC(=O)C3CC(Cl)=CCC3C(=O)O)c(C#N)c2C1 (stereo unspecified) the results were M18AAP inhibitor inactive, TbHK1 inh inactive, L929 necroptosis inactive, RBBP9 inh inactive, TNF necrop inh inactive and Lipid droplet inactive.
Screening Nc1cccc2c(=O)c3ccccc3[nH]c12 returned M18AAP inhibitor 29 and Lipid droplet inactive.
`CNC(=S)/N=C(\Nc1ccc(C)cc1)c1ccccc1` gave M18AAP inhibitor 30.3, TbHK1 inh inactive, L929 necroptosis inactive, RBBP9 inh inactive, TNF necrop inh inactive and Lipid droplet inactive.
For CCOc1ccccc1/C=C(/NC(=O)c1ccccc1)C(=O)NCC(=O)O the results were M18AAP inhibitor inactive, TbHK1 inh inactive, L929 necroptosis inactive, RBBP9 inh inactive, TNF necrop inh inactive and Lipid droplet 52.
Cn1nc([N+](=O)[O-])nc1Oc1ccc(C(C)(C)C)cc1 was read as M18AAP inhibitor inactive, TbHK1 inh inactive, L929 necroptosis inactive, RBBP9 inh inactive, TNF necrop inh inactive and Lipid droplet inactive.
For CC(C)c1nnc(NC(=O)c2ccc3c(c2)OCO3)s1 the results were M18AAP inhibitor inactive, TbHK1 inh inactive, L929 necroptosis inactive, RBBP9 inh inactive, TNF necrop inh inactive and Lipid droplet inactive.
O=C(CSC(=S)N1CCOCC1)N1N=CCC1c1ccccc1 (stereo unspecified) was read as M18AAP inhibitor inactive, TbHK1 inh inactive, L929 necroptosis inactive, RBBP9 inh inactive, TNF necrop inh 50 and Lipid droplet inactive.
Screening O=c1[nH]c2cc3c(cc2cc1CN(Cc1cccnc1)Cc1nnnn1Cc1ccco1)OCCO3 returned M18AAP inhibitor 28, TbHK1 inh inactive, L929 necroptosis inactive, RBBP9 inh inactive, TNF necrop inh inactive and Lipid droplet inactive.
`CC(=O)Nc1ccc(-c2csc(NCc3ccccc3)n2)cc1` gave M18AAP inhibitor inactive, TbHK1 inh inactive, L929 necroptosis inactive, RBBP9 inh inactive, TNF necrop inh inactive and Lipid droplet inactive.
For Cc1[nH]c(=O)c(C(=O)/C=C/c2ccccc2F)c2c1CCCC2 the results were M18AAP inhibitor inactive, TbHK1 inh inactive, L929 necroptosis 92.2, RBBP9 inh inactive and TNF necrop inh inactive.
`COc1ccc(NC(=O)/C=C/c2cc(Br)ccc2OC)cc1` gave M18AAP inhibitor inactive, TbHK1 inh inactive, L929 necroptosis inactive, RBBP9 inh inactive and TNF necrop inh inactive.
CCOc1cc(C(c2c(C)[nH][nH]c2=O)c2c(C)[nH][nH]c2=O)cc(Br)c1OC was read as M18AAP inhibitor 30 and Lipid droplet inactive.
Cc1csc(NC(=O)CN(C)S(=O)(=O)c2cccc3cccnc23)n1 was read as M18AAP inhibitor inactive, TbHK1 inh inactive, L929 necroptosis inactive, RBBP9 inh inactive and TNF necrop inh inactive.
For CCN(C(=O)CSc1nc2cc(S(=O)(=O)N(CC)CC)ccc2o1)C1CCS(=O)(=O)C1 (stereo unspecified) the results were M18AAP inhibitor 28.3 and Lipid droplet inactive.
`O=C(Nc1cccc(F)c1)c1ccc(S(=O)(=O)N2CCOCC2)cc1` gave M18AAP inhibitor inactive, TbHK1 inh inactive, L929 necroptosis inactive, RBBP9 inh inactive, TNF necrop inh inactive and Lipid droplet inactive.
Screening CCCCCCN(C(=O)CCCCCN1C(=O)NC(c2ccccc2)C(C(=O)OCc2ccccc2)=C1C)C(C(=O)NCCCC)c1ccc(OCC(=O)OC)c(C(=O)OC)c1 (stereo unspecified) returned TbHK1 inh inactive, L929 necroptosis inactive, TNF necrop inh inactive and Lipid droplet 52.
For COc1ccc(/C=N/Nc2nccnc2Cl)c(OC)c1 the results were M18AAP inhibitor inactive, TbHK1 inh inactive, L929 necroptosis inactive, RBBP9 inh inactive, TNF necrop inh inactive and Lipid droplet inactive.
CCn1c(COc2cc(C)ccc2C(C)C)nnc1SCC(=O)Nc1nccs1 was read as M18AAP inhibitor inactive, TbHK1 inh inactive, L929 necroptosis inactive, RBBP9 inh inactive, TNF necrop inh inactive and Lipid droplet inactive.
`COc1ccc(C)cc1NCc1cc(=O)oc2cc(-c3ccccc3)c(O)cc12` gave M18AAP inhibitor inactive, TbHK1 inh inactive, L929 necroptosis inactive, RBBP9 inh inactive, TNF necrop inh inactive and Lipid droplet inactive.
For O=c1[nH]c2cc3c(cc2cc1CN(Cc1ccccc1)Cc1nnnn1Cc1ccco1)OCCO3 the results were M18AAP inhibitor 30, TbHK1 inh inactive, L929 necroptosis inactive, RBBP9 inh inactive and TNF necrop inh inactive.
